Assay results of several laboratories.
Protocols differ between the studies behind these lines.
Target: Protein kinase C theta type (PRKCQ, Homo sapiens, UniProt Q04759)

The remaining signal of `C[C@@H]1CCN(C(=O)CC#N)C[C@@H]1N(C)c1ncnc2[nH]ccc12` is reported as 89% (cell-free assay; 0.5 µM).
For `CNC(=O)c1cc(Oc2ccc(NC(=O)Nc3ccc(Cl)c(C(F)(F)F)c3)cc2)ccn1`, the inhibition was 3% (enzyme activity; inhibitor; 0.3 µM).
With `Cn1cncc1C1=CN(c2ncnc3[nH]cnc23)CCS1` the inhibition was 97.9% (enzyme activity; inhibitor; radiometric; 2 µM).
For `CC(C)(C)c1nc(-c2cccc(NS(=O)(=O)c3c(F)cccc3F)c2F)c(-c2ccnc(N)n2)s1`, the remaining activity was 120% (enzyme activity; inhibitor; radiometric; 1 µM).
For `C=CC(=O)Nc1cc(Nc2nccc(Nc3cc(Cl)c(F)cc3C(C)(C)O)n2)c(OC)cc1N1CC[C@@H](N(C)C)C1`, the inhibition was 17% (enzyme activity; inhibitor; 1 µM).
The remaining binding of `CNCc1ccccc1-c1csc([C@H](C)Nc2nc(C)nc3cc(OC)c(OC)cc23)c1` is reported as 100% (cell-free assay; competition with immobilised ligand; 1 µM).
`Cc1cc(NC(=O)c2cccc3cc(-c4cccc5[nH]nc(N)c45)ccc23)ccc1F` has an activity vs control of 93% (enzyme activity; inhibitor; 0.1 µM).
`CO[C@@H](C)c1c(Nc2ccc([C@@H](N(C)C(=O)C3CCS(=O)(=O)CC3)C(F)(F)F)cc2)cnc2cc(Cl)nn12` has a remaining binding of 98% (cell-free assay; competition with immobilised ligand; 1 µM).
The remaining signal of `COc1cc2c(Nc3ccc(Br)cc3F)ncnc2cc1OCC1CCN(C)CC1` is reported as 100% (cell-free assay; 0.5 µM).
`CCN(CC)CCNC(=O)c1c(C)[nH]c(/C=C2\C(=O)Nc3ccc(F)cc32)c1C` has an inhibition of 11% (enzyme activity; inhibitor; 10 µM).
The inhibition of `CN1CC(Oc2cnc(C#N)cc2-c2ccn3nc(NC(=O)C4CC4)cc3c2)C1` is reported as -2% (enzyme activity; inhibitor; 1 µM).
The remaining activity of `O=C(Nc1cnn(-c2csc(C(=O)NC3COC3)c2)c1)Nc1ccccc1Cl` is reported as 114% (enzyme activity; inhibitor; 5 µM).
With `CCN(CC)c1ccc(C2=NNC(=O)CC2C)cc1[N+](=O)[O-]` (centres unmarked) the remaining activity was 98% (enzyme activity; inhibitor; 10 µM).
With `Cc1ccc(C(=O)Nc2ccc(CN3CCN(C)CC3)c(C(F)(F)F)c2)cc1C#Cc1cnc2cccnn12` the remaining activity was 96% (enzyme activity; 23.5 nM).
`CC/C(=N\NC(=O)NCc1cccc(O)c1)c1ccc(O)c(C)c1O` has an inhibition of 12.2% (enzyme activity; inhibitor; 0.1 µM).
`Cc1c[nH]c2nccc(Oc3c(F)cc(Nc4cc(Cl)nc(N)n4)cc3F)c12` has a remaining binding of 66% (cell-free assay; competition with immobilised ligand; 0.1 µM).
`COc1cc2ncnc(Nc3ccc(Oc4ccccc4)cc3C)c2cc1OC` gave an inhibition of 2% (enzyme activity; inhibitor; 1 µM).
With `Cn1cnc(Br)c1C1=CN(c2ncnc3[nH]cnc23)CCS1` the inhibition was 97.9% (enzyme activity; inhibitor; radiometric; 2 µM).
With `CC(C)(O)[C@H]1CC[C@H](Nc2ccc3ncc(-c4cccc(C(F)(F)F)c4)n3n2)CC1` the remaining activity was 86.1% (enzyme activity; inhibitor; 1 µM).
With `COc1cccc(CNC(=O)c2nc3scc(COCc4ccc(C(=O)O)cc4)c3c(=O)[nH]2)c1` the remaining binding was 100% (cell-free assay; competition with immobilised ligand; 1 µM).
With `Nc1nc(Nc2ccc(S(N)(=O)=O)cc2)nn1C(=O)c1c(F)cccc1F` the remaining signal was 114% (cell-free assay; 0.5 µM).
`O=C(NCCCC1CCCCC1)c1ccc(CNC(=O)c2cnn(-c3ccccc3)c2C(F)(F)F)cc1` has a remaining binding of 100% (cell-free assay; competition with immobilised ligand; 0.1 µM).
For `O=C1Nc2ccc(Cl)cc2C1=Cc1cc(Cl)c(O)c(Cl)c1`, the remaining signal was 105% (cell-free assay; 0.5 µM).
The remaining binding of `Cn1nc(C(F)(F)F)cc1-c1cnc(N2CCc3cc(S(=O)(=O)Nc4c(F)cc(Cl)cc4F)cc(N4CCCC4=O)c32)nc1` is reported as 100% (cell-free assay; competition with immobilised ligand; 1 µM).
With `CN(C)C1CCN(CC#Cc2nn(C3CCCC3)c3nc(NCc4ccccc4)ncc23)C1` (centres unmarked) the inhibition was 19% (enzyme activity; inhibitor; FRET; 1 µM).
`Nc1cnc(N2CCc3cc(S(=O)(=O)Nc4c(F)cc(Cl)cc4F)cc(N4CCCC4=O)c32)nc1` gave a remaining binding of 89% (cell-free assay; competition with immobilised ligand; 1 µM).
For `C[C@@H](N)[C@H]1CC[C@H](C(=O)Nc2ccncc2)CC1`, the inhibition was 82.7% (enzyme activity; inhibitor; TR-FRET; 10 µM).
`CCS(=O)(=O)c1cc2cc(C[C@@](O)(CC(C)(C)c3ccc(F)cc3C(N)=O)C(F)(F)F)[nH]c2cn1` has a remaining binding of 97% (cell-free assay; competition with immobilised ligand; 1 µM).
The inhibition of `CNCc1ccc(-c2cc(-c3nc(-c4ccc(S(=O)(=O)C(C)C)cc4)cnc3N)on2)cc1` is reported as 0% (enzyme activity; inhibitor; 2 µM).
